Half-life, K and Concentration data for four molecules are collected here from ChEMBL document CHEMBL1124553, “Brain-specific chemical delivery systems for beta-lactam antibiotics. In vitro and in vivo studies of some dihydropyridine and dihydroisoquinoline derivatives of benzylpenicillin in rats” (J Med Chem, 1989).

Data set [1] can be described thus: Half-life for disappearance of compound from dog whole blood. The format is ADME, organism-based, Canis lupus familiaris. The procedure, abridged: (§1)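 Freshly collected whole blood, or 10% w/v brain homogenate in pH 7.4 phosphate buffer (ionic strength 0.15), was prewarmed to 37 °C. Compound was spiked from an 8 mM DMSO stock to 40 µM final. Timed samples were quenched in 8% DMSO/acetonitrile, centrifuged, filtered and analyzed by reversed-phase C8 HPLC with UV detection. K came from linear regression of log peak height versus time, with t1/2 derived from it. Values are mean ± SE of three determinations in different animal samples.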

Data set [2] is described as follows: Half-life for disappearance of compound from rat 10% brain homogenate. The format is ADME. A digest of the protocol:
as §1

Data set [3] in a line: Half-life for disappearance of compound from rat whole blood. The format is ADME, organism-based. The procedure, abridged: as §1
For data set [4], the species on record is Canis familiaris. The data set is described as follows: Pseudo first-order rate constant (K) for disappearance of compound from dog whole blood. The format is ADME, organism-based, Canis lupus familiaris. A digest of the protocol: as §1
The species entered for data set [5] is Rattus norvegicus. Kind of data set: Pseudo first-order rate constant (K) for disappearance of compound from rat 10% brain homogenate. The format is ADME. A digest of the protocol: (§2)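 Freshly collected whole blood (rat trunk blood; rabbit) or 10% w/v brain homogenate made in pH 7.4 phosphate buffer (μ = 0.15), prewarmed to 37 °C. Compound added from 8 mM DMSO stock to a final 40 μM. Timed 0.3 mL samples were quenched in 8% DMSO/acetonitrile, centrifuged, filtered and analysed by reversed-phase C8 HPLC-UV. K came from linear regression of log peak height versus time; n=3 animal samples.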

Data set [6] can be described thus: Pseudo first-order rate constant (K) for disappearance of compound from rat whole blood. The format is ADME, tissue-based. The procedure, abridged: as §2
Data set [7] has as its system Rattus norvegicus. Kind of data set: Concentration of compound in rat blood after intravenous injection of 20 mg/kg benzyl-penicillin after 1 min. The format is functional, organism-based. Further details: dose 20 mg/kg. The procedure, abridged: (§3)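 Male Sprague-Dawley rats (200-250 g), conscious, received 60 µmol/kg (equimolar to 20 mg/kg benzylpenicillin) by tail-vein injection. Benzylpenicillin K was given in water/ethanol/propylene glycol, and the delivery systems in ethanol:propylene glycol 7:3, at 20 mg/mL. Rats were decapitated at set times (4-6 per point), with trunk blood heparinized and brain, kidney, liver and lung frozen. Benzylpenicillin was measured by disk microbioassay (Bacillus subtilis ATCC 6633) after >5-volume sterile-water dilution or homogenization, against matrix calibration curves; assay limit 0.05 µg/mL.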

For data set [8], the system named is Rattus norvegicus. The data set is described as follows: Concentration of compound in rat blood after intravenous injection of 20 mg/kg benzyl-penicillin after 10 min. The format is functional, organism-based. Also noted: dose 20 mg/kg. The procedure, abridged:
as §3

Data set [9] has as its system Rattus norvegicus. Kind of data set: Concentration of compound in rat blood after intravenous injection of 20 mg/kg benzyl-penicillin after 20 min. Also noted: dose 20 mg/kg. The format is functional, organism-based. The procedure, abridged:
as §3

Data set [10] concerns Rattus norvegicus. Kind of data set: Concentration of compound in rat blood after intravenous injection of 20 mg/kg benzyl-penicillin after 3 min. The format is functional, organism-based. Also noted: dose 20 mg/kg. The procedure, abridged: as §3
Data set [11] concerns Rattus norvegicus. The data set is described as follows: Concentration of compound in rat blood after intravenous injection of 20 mg/kg benzyl-penicillin after 5 min. The format is functional, organism-based. Also noted: dose 20 mg/kg. The procedure, abridged:
as §3

Data set [12] deals with Rattus norvegicus. Kind of data set: Concentration of compound in rat brain after intravenous injection of 20 mg/kg benzyl-penicillin after 1 min. The format is functional, organism-based. Further details: dose 20 mg/kg. The procedure, abridged:
as §3

In data set [13] the test system is Rattus norvegicus. Kind of data set: Concentration of compound in rat brain after intravenous injection of 20 mg/kg benzyl-penicillin after 3 min. The format is functional, organism-based. Also noted: dose 20 mg/kg. The procedure, abridged:
as §3

A short description of data set [14]: Half-life for disappearance of compound from human whole blood. The format is ADME, organism-based. A digest of the protocol: as §1
Data set [15] in a line: Half-life for disappearance of compound from rabbit 10% brain homogenate. The format is ADME, Oryctolagus cuniculus. A digest of the protocol: as §1
Data set [16] can be described thus: Half-life for disappearance of compound from rabbit whole blood. The format is ADME, organism-based, Oryctolagus cuniculus. A digest of the protocol:
as §1

For data set [17], the species on record is Homo sapiens. Kind of data set: Pseudo first-order rate constant (K) for disappearance of compound from human whole blood. The format is ADME, organism-based. A digest of the protocol:
as §1

For data set [18], the species on record is Oryctolagus cuniculus. The data set is described as follows: Pseudo first-order rate constant (K) for disappearance of compound from rabbit 10% brain homogenate. The format is ADME. The procedure, abridged:
as §2

The species named for data set [19] is Oryctolagus cuniculus. The data set is described as follows: Pseudo first-order rate constant (K) for disappearance of compound from rabbit whole blood. The format is ADME, organism-based. The procedure, abridged: as §2
Data set [20] concerns Rattus norvegicus. Kind of data set: Concentration of compound in rat brain after intravenous injection of 20 mg/kg benzyl-penicillin after 60 min;Below detection limit. The format is functional, organism-based. Also noted: dose 20 mg/kg. The procedure, abridged: as §3
For data set [21], the system named is Rattus norvegicus. The data set is described as follows: Concentration of compound in rat blood after intravenous injection of 20 mg/kg benzyl-penicillin after 40 min. Further details: dose 20 mg/kg. The format is functional, organism-based. A digest of the protocol:
as §3

The test system of data set [22] is Rattus norvegicus. The data set is described as follows: Concentration of compound in rat blood after intravenous injection of 20 mg/kg benzyl-penicillin after 60 min. Further details: dose 20 mg/kg. The format is functional, organism-based. The procedure, abridged: as §3
Data set [23] has as its system Rattus norvegicus. The data set is described as follows: Concentration of compound in rat brain after intravenous injection of 20 mg/kg benzyl-penicillin after 10 min. The format is functional, organism-based. Further details: dose 20 mg/kg. A digest of the protocol:
as §3

Data set [24] deals with Rattus norvegicus. The data set is described as follows: Concentration of compound in rat brain after intravenous injection of 20 mg/kg benzyl-penicillin after 20 min;Below detection limit. The format is functional, organism-based. Further details: dose 20 mg/kg. The procedure, abridged: as §3
In data set [25] the test system is Rattus norvegicus. The data set is described as follows: Concentration of compound in rat brain after intravenous injection of 20 mg/kg benzyl-penicillin after 40 min;Below detection limit. The format is functional, organism-based. Further details: dose 20 mg/kg. The procedure, abridged:
as §3

Data set [26] has as its system Rattus norvegicus. The data set is described as follows: Concentration of compound in rat brain after intravenous injection of 20 mg/kg benzyl-penicillin after 5 min. The format is functional, organism-based. Also noted: dose 20 mg/kg. A digest of the protocol: as §3

For `CN1C=c2ccccc2=C(C(=O)NCCOC(=O)C2N3C(=O)C(NC(=O)Cc4ccccc4)C3SC2(C)C)C1` (stereo not given), the half-life (usually how long it takes for the measured level to halve) was determined as 11.4 min in data set [1], 28.3 min in data set [2] and 0.6 min in [3]. In addition, the K in data set [4] was 0.062 min⁻¹; in data set [5], 0.025 min⁻¹; in data set [6], 1.083 min⁻¹. For the same molecule, the Concentration is 6.6 µg/mL in data set [7]; 1.2 µg/mL in [8]; 0.2 µg/mL in [9]; 3 µg/mL in [10]; 2.5 µg/mL in data set [11]; 0.2 µg/mL in [12]. This molecule yielded a Concentration in data set [13] of 0.2 µg/mL.
As for `C[n+]1cc(C(=O)NCCOC(=O)C2N3C(=O)C(NC(=O)Cc4ccccc4)C3SC2(C)C)c2ccccc2c1.[I-]` (stereo not given), the half-life in [1] was determined as 13.5 min; in data set [2] it was 73.4 min; in data set [3] it was 6 min. Besides, the figures for the K in data set [4], in data set [5] and in data set [6] were 0.051 min⁻¹, 0.01 min⁻¹ and 0.115 min⁻¹, respectively.
As to `CN1C=CCC(C(=O)NCCOC(=O)C2N3C(=O)C(NC(=O)Cc4ccccc4)C3SC2(C)C)=C1` (stereo not given), the half-life in data set [1] turned out to be 5.7 min; in data set [14], 19.4 min; in data set [15] it was 4.6 min; in [16], 1.3 min; in [2], 5.7 min; in [3], 0.3 min. In addition, the K in [4] came out at 0.123 min⁻¹; in data set [17] it was 0.037 min⁻¹; in data set [18] it was 0.152 min⁻¹; in [19], 0.553 min⁻¹; in data set [5], 0.125 min⁻¹; in [6] it was 2.712 min⁻¹. In addition, the Concentration entry in data set [20] was “Below limit of detection”; in data set [7] it was 5 µg/mL; in data set [8], 4.9 µg/mL; in data set [9], 0.8 µg/mL; in [10] it was 7.3 µg/mL; in data set [21], 0.3 µg/mL. In addition, the Concentration in data set [11] was 3.8 µg/mL; in data set [22], 0.2 µg/mL; in data set [12] it was 0.2 µg/mL; in data set [23], 0.1 µg/mL; in [24] it was “Below limit of detection”; in [13], 0.3 µg/mL. The Concentration result in data set [25] was “Below limit of detection”; in data set [26], 0.2 µg/mL.
Consider `CN1C=CCC(C(=O)OCOC(=O)C2N3C(=O)C(NC(=O)Cc4ccccc4)C3SC2(C)C)=C1` (stereo not given), for which the half-life in data set [1] worked out at 3.6 min; in [14], 15.9 min; in [15], 4.3 min; in [16], 0.8 min; in data set [2], 0.6 min. Besides, the K in data set [4] was 0.213 min⁻¹; in data set [17], 0.045 min⁻¹; in data set [18], 0.166 min⁻¹; in data set [19], 0.949 min⁻¹; in data set [5], 1.357 min⁻¹.
